Data reported in publication PMC7862734 (Investigative Ophthalmology & Visual Science, 2021).
Each block holds one molecule with its values, some of them ahead of it. *: point of attachment. Biotin = O=C1N[C@H]2[C@H](CS[C@H]2CCCCC(=O)*)N1

Key:
[1] = intravitreal, human eyes; cited from earlier work
[2] = target: cytosolic kinase domain of PDGFRα (Homo sapiens, UniProt P16234); assay: SPR; assay type: binding; settings: protein up to 200 nM, HBS-EP, 25°C
[3] = target: cytosolic kinase domain of PDGFRβ (Homo sapiens, UniProt P09619); assay: SPR; assay type: binding; settings: protein up to 200 nM, HBS-EP, 25°C
[4] = Biodistribution after eye drop, cryosection stained with Alexa 488-streptavidin; assay type: in vivo, mouse; settings: eye drop 5 µg/eye, C57BL/6, time points 10 minutes, 30 minutes, 1 hour, 2 hours, streptavidin staining
[5] = system: laser-induced CNV in C57BL/6 mice; assay: Laser-induced choroidal neovascularization; assay type: in vivo, mouse
How it was run: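 C57BL/6 mice (7 weeks). Four 532 nm laser burns per mouse (200–355 mW, 50 µm, 70 msec). Test compound given as a daily eye drop (2 or 5 µg/eye in 5 µL PBS, days 1–14 or days 7–14) or as an intravitreal injection after laser (0.5–10 µg in 2 µL PBS), against control peptide or PBS. Day-14 OCT cross-section and ILB4-stained choroidal flat-mount area, averaged per mouse.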

Centaurin alpha (CentA) = target: T1, Centaurin alpha (CentA) (Homo sapiens, UniProt O75689); assay: Pull-down assay from HUVEC lysate, Western blotting; assay type: binding; settings: biotin-peptide on streptavidin beads
T1 sequence (O75689 1-374): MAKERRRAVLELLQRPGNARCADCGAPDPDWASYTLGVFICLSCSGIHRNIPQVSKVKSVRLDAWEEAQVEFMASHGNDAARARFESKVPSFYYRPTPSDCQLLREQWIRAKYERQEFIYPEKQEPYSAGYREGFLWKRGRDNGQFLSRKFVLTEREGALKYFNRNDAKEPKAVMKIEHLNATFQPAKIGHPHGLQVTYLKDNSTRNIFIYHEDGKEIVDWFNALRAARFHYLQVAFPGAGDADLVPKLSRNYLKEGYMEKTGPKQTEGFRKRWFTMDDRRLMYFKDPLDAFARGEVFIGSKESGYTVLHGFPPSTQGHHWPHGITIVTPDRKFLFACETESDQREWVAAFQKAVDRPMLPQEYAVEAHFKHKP
How it was run: (§1)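 HUVEC at passage 3–6 grown in EGM2 and lysed. Lysate incubated with biotinylated test or control peptide captured on streptavidin beads. After washing, bound proteins and lysate input were immunoblotted with antibodies to VEGFR2 and Centaurin A.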

VEGFR2 = VEGFR2 (Homo sapiens, UniProt P35968); assay: as above; assay type: binding; settings: biotin-peptide on streptavidin beads
How it was run: as §1

[6] = target: cytosolic kinase domain of EGFR (Homo sapiens, UniProt P00533); assay: SPR; assay type: binding; settings: protein up to 200 nM, HBS-EP, 25°C
[7] = target: Kinesin-derived angiogenesis inhibitor (KAI), biotinylated (human) (UniProt Q9NQT8); assay: SPR
[8] = target: recombinant cytosolic domain (789-1356 aa) of VEGFR2 (UniProt P35968 789-1356); assay: SPR
Sequence of recombinant cytosolic domain (789-1356 aa) of VEGFR2 (P35968 789-1356): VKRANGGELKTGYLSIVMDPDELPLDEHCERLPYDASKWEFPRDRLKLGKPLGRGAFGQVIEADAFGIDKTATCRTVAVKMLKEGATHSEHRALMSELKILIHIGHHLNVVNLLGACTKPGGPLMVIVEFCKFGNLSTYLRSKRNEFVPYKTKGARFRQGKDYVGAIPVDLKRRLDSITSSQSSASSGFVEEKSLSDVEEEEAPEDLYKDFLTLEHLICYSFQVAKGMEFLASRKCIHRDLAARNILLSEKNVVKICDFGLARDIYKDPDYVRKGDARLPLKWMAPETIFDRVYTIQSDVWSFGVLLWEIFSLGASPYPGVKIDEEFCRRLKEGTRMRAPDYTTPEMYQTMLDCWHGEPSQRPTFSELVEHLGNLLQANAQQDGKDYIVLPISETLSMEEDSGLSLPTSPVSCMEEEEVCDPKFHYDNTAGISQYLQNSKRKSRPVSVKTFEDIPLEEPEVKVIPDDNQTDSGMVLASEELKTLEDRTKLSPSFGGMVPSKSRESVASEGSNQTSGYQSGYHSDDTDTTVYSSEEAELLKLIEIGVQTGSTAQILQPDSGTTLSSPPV

Sequence of VEGFR2 (P35968 20-1356): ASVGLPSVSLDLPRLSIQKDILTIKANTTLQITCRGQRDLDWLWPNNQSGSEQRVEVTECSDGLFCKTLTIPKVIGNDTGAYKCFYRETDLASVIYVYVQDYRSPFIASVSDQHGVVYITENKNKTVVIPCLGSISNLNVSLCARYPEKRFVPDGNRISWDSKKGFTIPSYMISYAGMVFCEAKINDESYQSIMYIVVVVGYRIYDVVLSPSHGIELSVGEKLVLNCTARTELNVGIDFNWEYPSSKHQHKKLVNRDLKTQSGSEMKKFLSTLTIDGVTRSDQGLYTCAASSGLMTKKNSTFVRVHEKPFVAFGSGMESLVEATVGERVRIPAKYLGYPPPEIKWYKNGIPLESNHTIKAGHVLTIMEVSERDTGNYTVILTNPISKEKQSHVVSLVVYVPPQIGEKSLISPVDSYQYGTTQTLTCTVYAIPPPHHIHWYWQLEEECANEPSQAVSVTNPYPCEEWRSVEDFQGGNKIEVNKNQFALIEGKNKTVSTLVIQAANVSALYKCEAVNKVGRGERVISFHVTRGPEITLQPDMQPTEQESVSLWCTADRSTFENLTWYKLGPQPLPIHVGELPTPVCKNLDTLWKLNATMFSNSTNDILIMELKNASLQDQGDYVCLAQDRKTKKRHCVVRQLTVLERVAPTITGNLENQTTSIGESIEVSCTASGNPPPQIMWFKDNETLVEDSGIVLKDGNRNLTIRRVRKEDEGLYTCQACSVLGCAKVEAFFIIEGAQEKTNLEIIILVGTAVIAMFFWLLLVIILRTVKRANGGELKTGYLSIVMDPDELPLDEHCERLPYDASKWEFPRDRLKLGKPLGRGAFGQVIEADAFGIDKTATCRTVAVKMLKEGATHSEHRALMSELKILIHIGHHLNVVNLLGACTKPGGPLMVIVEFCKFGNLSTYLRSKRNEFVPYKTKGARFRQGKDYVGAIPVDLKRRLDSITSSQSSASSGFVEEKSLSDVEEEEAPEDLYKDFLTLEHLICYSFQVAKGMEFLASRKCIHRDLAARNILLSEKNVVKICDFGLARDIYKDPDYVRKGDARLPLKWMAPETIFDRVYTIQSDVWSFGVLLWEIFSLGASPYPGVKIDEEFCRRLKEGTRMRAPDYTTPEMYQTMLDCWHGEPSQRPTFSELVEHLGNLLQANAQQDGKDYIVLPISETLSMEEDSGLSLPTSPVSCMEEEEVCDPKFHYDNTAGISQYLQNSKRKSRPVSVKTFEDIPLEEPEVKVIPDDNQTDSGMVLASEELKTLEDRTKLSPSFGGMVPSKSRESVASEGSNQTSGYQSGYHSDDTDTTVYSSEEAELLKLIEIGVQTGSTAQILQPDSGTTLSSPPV
Sequence of cytosolic kinase domain of PDGFRα (P16234 550-1089 limits assumed): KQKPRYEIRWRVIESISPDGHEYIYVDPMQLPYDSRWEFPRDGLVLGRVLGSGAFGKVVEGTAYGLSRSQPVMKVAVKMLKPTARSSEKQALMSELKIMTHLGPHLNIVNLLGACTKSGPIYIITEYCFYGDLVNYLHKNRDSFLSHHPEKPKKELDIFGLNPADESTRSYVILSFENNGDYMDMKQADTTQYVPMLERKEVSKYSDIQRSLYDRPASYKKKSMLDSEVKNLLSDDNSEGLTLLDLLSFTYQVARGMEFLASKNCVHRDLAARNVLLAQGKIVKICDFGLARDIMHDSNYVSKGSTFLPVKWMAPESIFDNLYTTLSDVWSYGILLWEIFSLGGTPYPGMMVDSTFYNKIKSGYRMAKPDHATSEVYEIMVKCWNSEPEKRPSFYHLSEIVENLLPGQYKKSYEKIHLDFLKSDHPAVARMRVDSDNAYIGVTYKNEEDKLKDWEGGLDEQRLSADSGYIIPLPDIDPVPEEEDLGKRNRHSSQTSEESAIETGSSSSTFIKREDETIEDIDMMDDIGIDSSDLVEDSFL
Sequence of cytosolic kinase domain of PDGFRβ (P09619 554-1106 limits assumed): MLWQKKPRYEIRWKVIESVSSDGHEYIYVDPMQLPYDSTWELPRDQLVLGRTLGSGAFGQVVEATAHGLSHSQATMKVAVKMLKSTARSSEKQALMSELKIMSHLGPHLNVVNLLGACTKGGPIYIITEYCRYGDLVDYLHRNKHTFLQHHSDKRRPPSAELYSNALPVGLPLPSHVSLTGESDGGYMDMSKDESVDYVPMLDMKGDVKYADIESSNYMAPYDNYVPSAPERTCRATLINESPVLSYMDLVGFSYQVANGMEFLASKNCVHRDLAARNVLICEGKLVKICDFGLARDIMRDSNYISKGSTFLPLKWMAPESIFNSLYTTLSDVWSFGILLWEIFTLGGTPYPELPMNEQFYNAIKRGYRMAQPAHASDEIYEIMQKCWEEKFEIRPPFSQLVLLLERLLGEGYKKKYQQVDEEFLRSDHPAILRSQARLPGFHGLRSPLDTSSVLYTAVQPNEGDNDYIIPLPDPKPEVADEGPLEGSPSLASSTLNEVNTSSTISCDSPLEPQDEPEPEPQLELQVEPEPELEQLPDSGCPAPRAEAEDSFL

Kd [7]: > 200 nM
Molecule: recombinant cytosolic domain of PDGFRB (domain or fragment)

Kd [8]: 6.8 ± 0.6 nM
B1: Kinesin-derived angiogenesis inhibitor (KAI), biotinylated (peptide, UniProt Q9NQT8 1238-1260, looked up)
peptide: Biotin-SRGTPVDERLFLIVRVTVQLSHP-NH2
SMILES: CC[C@H](C)[C@H](NC(=O)[C@H](CC(C)C)NC(=O)[C@H](Cc1ccccc1)NC(=O)[C@H](CC(C)C)NC(=O)[C@H](CCCNC(=N)N)NC(=O)[C@H](CCC(=O)O)NC(=O)[C@H](CC(=O)O)NC(=O)[C@@H](NC(=O)[C@@H]1CCCN1C(=O)[C@@H](NC(=O)CNC(=O)[C@H](CCCNC(=N)N)NC(=O)[C@H](CO)NC(=O)CCCC[C@@H]1SC[C@@H]2NC(=O)N[C@@H]21)[C@@H](C)O)C(C)C)C(=O)N[C@H](C(=O)N[C@@H](CCCNC(=N)N)C(=O)N[C@H](C(=O)N[C@H](C(=O)N[C@H](C(=O)N[C@@H](CCC(N)=O)C(=O)N[C@@H](CC(C)C)C(=O)N[C@@H](CO)C(=O)N[C@@H](Cc1c[nH]cn1)C(=O)N1CCC[C@H]1C(N)=O)C(C)C)[C@@H](C)O)C(C)C)C(C)C

Second part, the molecule before the results:

Molecule: ranibizumab
Aqueous half-life [1]: 7.19 days

Molecule: KAI: 23 aa peptide, aa 1238-1260 of human KIF13B, minimum binding site to VEGFR2; biotinylated N-terminus, amidated C-terminus (Biotin-SRGTPVDERLFLIVRVTVQLSHP-NH2; SMILES CC[C@H](C)[C@H](NC(=O)[C@H](CC(C)C)NC(=O)[C@H](Cc1ccccc1)NC(=O)[C@H](CC(C)C)NC(=O)[C@H](CCCNC(=N)N)NC(=O)[C@H](CCC(=O)O)NC(=O)[C@H](CC(=O)O)NC(=O)[C@@H](NC(=O)[C@@H]1CCCN1C(=O)[C@@H](NC(=O)CNC(=O)[C@H](CCCNC(=N)N)NC(=O)[C@H](CO)NC(=O)CCCC[C@@H]1SC[C@@H]2NC(=O)N[C@@H]21)[C@@H](C)O)C(C)C)C(=O)N[C@H](C(=O)N[C@@H](CCCNC(=N)N)C(=O)N[C@H](C(=O)N[C@H](C(=O)N[C@H](C(=O)N[C@@H](CCC(N)=O)C(=O)N[C@@H](CC(C)C)C(=O)N[C@@H](CO)C(=O)N[C@@H](Cc1c[nH]cn1)C(=O)N1CCC[C@H]1C(N)=O)C(C)C)[C@@H](C)O)C(C)C)C(C)C)
Binding of PDGFRα to immobilized peptide (in words) [2]: did not bind
Binding of PDGFRβ to immobilized peptide (in words) [3]: very weak binding
Time at which peptide was detected in the retina and choroid [4]: 30 min
Regression of developed CNV ([5]; eye drop 5 µg/eye daily from day 7 to day 14): effective to regress neovascularization
Area of CNV measured by OCT (cross-section) vs ctrl ([5]; eye drop 2∼5 µg/eye daily day 1 to day 14, 200 mW laser, day 14): significantly reduced
Effect on CNV vs PBS (OCT and ILB4 staining) ([5]; intravitreal injection 2 µg in 2 µL PBS after laser burn, 355 mW, C57BL/6, P = 0.045 (OCT), P = 0.034 (ILB4), one-way ANOVA): significantly inhibited
Interaction with CentA in pull-down (Centaurin alpha (CentA)): does not bind
Interaction with VEGFR2 in pull-down (VEGFR2): interacts
Binding of EGFR to immobilized peptide (in words) [6]: did not bind

Molecule: bevacizumab
Aqueous half-life [1]: 9.82 days
